Test results: article PMC9889650 (Journal of Veterinary Internal Medicine, 2022)
Like-named read-outs stand apart in the source and are kept apart here.

Tests used:
[1] = test system: primary canine T cell cancers (T cell lymphoma, TZL, T-CLL) neoplastic T lymphocytes; experiment: In vitro BH3 mimetics sensitivity cell kill assay, primary canine T cell cancers; format: cell-based; settings: dog 26, multicentric large T cell lymphoma, neoplastic CD3+ nodal T cells, 24 h
[2] = test system: MDCK immortalized canine kidney cells; experiment: Cell viability after 24h treatment, MDCK cell line; format: cell-based, dog
Outline: (§1)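 MDCK canine kidney cells were kept in DMEM with 10% FCS and penicillin/streptomycin at 37°C, 5% CO2, for at most four passages, and tested Mycoplasma-negative. As a control line they were given a BH3 mimetic at 2 nM–10 μM, with 0.001% DMSO as the negative control, for 24 h.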

[3] = test system: canine osteosarcoma cell line OSCA40; experiment: Cell viability after 24h treatment, OSCA40 cell line; format: cell-based, dog; settings: OSCA40, 24h
Outline: as §1, with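 “OSCA40” for “MDCK”, “osteosarcoma” for “kidney”, “α-MEM” for “DMEM”, “FCS, 10 mM L-glutamine” for “FCS”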

[4] = test system: human B‐cell acute lymphoblastic leukemia cell line RS4;11; experiment: Cell viability after 24h treatment, RS4; format: cell-based; settings: RS4;11 positive control
Outline: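 RS4;11 human B-ALL cells had their identity genetically confirmed and were grown in RPMI with 10% FCS and penicillin/streptomycin at 37°C, 5% CO2, for at most four passages. They were run as a control with each experiment at 1 × 10^5 cells/well in single replicates, given a BH3 mimetic at 2 nM–10 μM or 0.001% DMSO for 24 h at 37°C.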

[5] = people, 400 mg daily dosing; cited from earlier work
[6] = dogs, 20 mg/kg once a day; cited from earlier work
Beagles = settings: 2 to 20 mg/kg PO daily for up to 9 months; cited from earlier work
human DLBCL (hDLBCL) = settings: single‐agent treatment; cited from earlier work

| SMILES | EC50 [1] [nM] | sensitivity in vitro [2] | sensitivity in vitro [3] | sensitivity in vitro [4] | area under the curve (AUC) [5] [ng·h/mL] | area under the curve (AUC) [6] [ng·h/mL] | Other clinical toxicities (Beagles) | average reduction in circulating lymphocytes (Beagles) [%] | hematological finding (Beagles) | overall response rate (human DLBCL (hDLBCL)) [%] |
| --- | --- | --- | --- | --- | --- | --- | --- | --- | --- | --- |
| CC1(C)CCC(CN2CCN(c3ccc(C(=O)NS(=O)(=O)c4ccc(NCC5CCOCC5)c([N+](=O)[O-])c4)c(Oc4cnc5[nH]ccc5c4)c3)CC2)=C(c2ccc(Cl)cc2)C1 [VEN, venetoclax] | 7.9 | resistance | resistance | sensitive | 31800 | 73600 | grade 2 weight loss associated with hyporexia, and leukotricia | 81 | mild anemia | 18 |
| CC1(C)CCC(c2ccc(Cl)cc2)=C(CN2CCN(c3ccc(C(=O)NS(=O)(=O)c4ccc(N[C@H](CCN5CCOCC5)CSc5ccccc5)c(S(=O)(=O)C(F)(F)F)c4)cc3)CC2)C1 [NAV, navitoclax] | 20.8 | resistance | resistance |  |  |  |  |  |  |  |
